Measured values taken from ChEMBL document CHEMBL1649115, “Enhanced susceptibility to antifungal oligopeptides in yeast strains overexpressing ABC multidrug efflux pumps” (Antimicrob Agents Chemother, 2008).
Converted amounts (≈) assume the structure as drawn. Residues, ends and D or L forms follow the SMILES beside them. *: point of attachment. Ethyl(2-NH2) = NCC*

What was measured:
Saccharomyces cerevisiae [1] = assay: Drug uptake in Saccharomyces cerevisiae AD12345678 at 200 uM pretreated for 10 mins measured after 60 mins by fluorescamine staining; format: ADME, organism-based; conditions: in vivo, 1 h
Saccharomyces cerevisiae [2] = assay: Drug uptake in Saccharomyces cerevisiae ADCDR1 expressing Candida albicans CDR1 efflux pump at 200 uM pretreated for 10 mins measured after 60 mins by fluorescamine staining; format: ADME, organism-based; conditions: in vivo, 1 h
Saccharomyces cerevisiae [3] = assay: Drug uptake in Saccharomyces cerevisiae ADCDR2 expressing Candida albicans CDR2 efflux pump at 200 uM pretreated for 10 mins measured after 60 mins by fluorescamine staining; format: ADME, organism-based; conditions: in vivo, 1 h
Saccharomyces cerevisiae [4] = assay: Drug uptake in Saccharomyces cerevisiae ADMDR1 expressing Candida albicans MDR1 efflux pump at 200 uM pretreated for 10 mins measured after 60 mins by fluorescamine staining; format: ADME, organism-based; conditions: in vivo, 1 h
Saccharomyces cerevisiae [5] = assay: Prodrug stability in wild type Saccharomyces cerevisiae ATCC 9763 assessed as compound cleavage rate measured per mg of protein; format: ADME, organism-based; conditions: in vivo
Saccharomyces cerevisiae [6] = assay: Prodrug stability in Saccharomyces cerevisiae AD12345678 assessed as compound cleavage rate measured per mg of protein; format: ADME, organism-based; conditions: in vivo
Saccharomyces cerevisiae [7] = assay: Prodrug stability in Saccharomyces cerevisiae ADCDR1 expressing Candida albicans CDR1 efflux pump assessed as compound cleavage rate measured per mg of protein; format: ADME, organism-based; conditions: in vivo
Saccharomyces cerevisiae [8] = assay: Prodrug stability in Saccharomyces cerevisiae ADCDR2 expressing Candida albicans CDR2 efflux pump assessed as compound cleavage rate measured per mg of protein; format: ADME, organism-based; conditions: in vivo
Saccharomyces cerevisiae [9] = assay: Prodrug stability in Saccharomyces cerevisiae ADMDR1 expressing Candida albicans MDR1 efflux pump assessed as compound cleavage rate measured per mg of protein; format: ADME, organism-based; conditions: in vivo
Candida albicans [10] = assay: Prodrug stability in wild type Candida albicans 10261 assessed as compound cleavage rate measured per mg of protein; format: ADME, organism-based; conditions: in vivo
Candida albicans [11] = assay: Prodrug stability in fluconazole sensitive Candida albicans isolate Gu4 assessed as compound cleavage rate measured per mg of protein; format: ADME, organism-based; conditions: in vivo
How it was run: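 Oligopeptides were incubated with cell extracts of the yeast cells, and their hydrolytic enzymes cleaved them. The amino acids released were quantified by the Cd-ninhydrin method.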

Candida albicans [12] = assay: Prodrug stability in fluconazole sensitive Candida albicans isolate B3 assessed as compound cleavage rate measured per mg of protein; format: ADME, organism-based; conditions: in vivo
Saccharomyces cerevisiae [13] = assay: Antifungal activity against wild type Saccharomyces cerevisiae ATCC 9763 in YNPG-proline medium after 24 hrs by microdilution method; format: functional; conditions: ATCC 9763, 24 h
Saccharomyces cerevisiae [14] = assay: Antifungal activity against Saccharomyces cerevisiae AD12345678 in YNPG-proline medium after 24 hrs by microdilution method; format: functional; conditions: AD12345678, 24 h
Saccharomyces cerevisiae [15] = assay: Antifungal activity against Saccharomyces cerevisiae ADCDR1 expressing Candida albicans CDR1 efflux pump in YNPG-proline medium after 24 hrs by microdilution method; format: functional; conditions: ADCDR1, 24 h
Saccharomyces cerevisiae [16] = assay: Antifungal activity against Saccharomyces cerevisiae ADCDR2 expressing Candida albicans CDR2 efflux pump in YNPG-proline medium after 24 hrs by microdilution method; format: functional; conditions: ADCDR2, 24 h
Saccharomyces cerevisiae [17] = assay: Antifungal activity against Saccharomyces cerevisiae ADMDR1 expressing Candida albicans MDR1 efflux pump in YNPG-proline medium after 24 hrs by microdilution method; format: functional; conditions: ADMDR1, 24 h
Saccharomyces cerevisiae [18] = assay: Antifungal activity against wild type Saccharomyces cerevisiae ATCC 9763 in YNPG medium containing 1 mg/ml […] after 24 hrs by microdilution method; format: functional; conditions: ATCC 9763, 24 h
Saccharomyces cerevisiae [19] = assay: Antifungal activity against Saccharomyces cerevisiae AD12345678 in YNPG medium containing 1 mg/ml […] after 24 hrs by microdilution method; format: functional; conditions: AD12345678, 24 h
Saccharomyces cerevisiae [20] = assay: Antifungal activity against Saccharomyces cerevisiae ADCDR1 expressing Candida albicans CDR1 efflux pump in YNPG medium containing 1 mg/ml […] after 24 hrs by microdilution method; format: functional; conditions: ADCDR1, 24 h
Saccharomyces cerevisiae [21] = assay: Antifungal activity against Saccharomyces cerevisiae ADCDR2 expressing Candida albicans CDR2 efflux pump in YNPG medium containing 1 mg/ml […] after 24 hrs by microdilution method; format: functional; conditions: ADCDR2, 24 h
Saccharomyces cerevisiae [22] = assay: Antifungal activity against Saccharomyces cerevisiae ADMDR1 expressing Candida albicans MDR1 efflux pump in YNPG medium containing 1 mg/ml […] after 24 hrs by microdilution method; format: functional; conditions: ADMDR1, 24 h
Candida albicans [23] = assay: Antifungal activity against wild type Candida albicans 10261 in RPMI-1640 buffered medium after 24 hrs by microdilution method; format: functional
How it was run: (§1)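 C. albicans cells were grown in 2% glucose, 1% yeast extract, 1% Bacto peptone medium before testing. […] CARE-2 fingerprinting confirmed that each pair is a single strain.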

Candida albicans [24] = assay: Antifungal activity against fluconazole sensitive Candida albicans isolate Gu4 in RPMI-1640 buffered medium after 24 hrs by microdilution method; format: functional; how it was run: as §1
Candida albicans [25] = assay: Antifungal activity against fluconazole resistant Candida albicans isolate Gu5 overexpressing CDR1 and CDR2 in RPMI-1640 buffered medium after 24 hrs by microdilution method; format: functional; conditions: isolate Gu5, 24 h
How it was run: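 C. albicans cells were grown in 2% glucose, 1% yeast extract, 1% Bacto peptone medium before testing. CARE-2 fingerprinting confirmed that each pair is a single strain.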

Candida albicans [26] = assay: Antifungal activity against fluconazole sensitive Candida albicans isolate B3 in RPMI-1640 buffered medium after 24 hrs by microdilution method; format: functional; how it was run: as §1
Candida albicans [27] = assay: Antifungal activity against fluconazole resistant Candida albicans isolate B4 overexpressing MDR1 in RPMI-1640 buffered medium after 24 hrs by microdilution method; format: functional; how it was run: as §1
[28] = Candida albicans, 10261, 24 h, read-out: MIC
[29] = Candida albicans, isolate Gu4, 24 h, read-out: MIC
[30] = Candida albicans, isolate B3, 24 h, read-out: MIC
[31] = Candida albicans, isolate B4, 24 h, read-out: MIC

SMILES: CC(C)C[C@H](NC(=O)[C@H](CC(C)C)NC(=O)[C@@H](N)COCCN)C(=O)NCC(=O)O (H-S(Ethyl(2-NH2))LLG-OH) [listing 1 of 2 here]
- Drug uptake (Saccharomyces cerevisiae [1]): 0.51 nmol/min/mg
- Drug uptake (Saccharomyces cerevisiae [2]): 0.83 nmol/min/mg
- Drug uptake (Saccharomyces cerevisiae [3]): 0.96 nmol/min/mg
- Drug uptake (Saccharomyces cerevisiae [4]): 0.65 nmol/min/mg
- Stability (Saccharomyces cerevisiae [5]): 14 nmol/min
- Stability (Saccharomyces cerevisiae [6]): 14 nmol/min
- Stability (Saccharomyces cerevisiae [7]): 14 nmol/min
- Stability (Saccharomyces cerevisiae [8]): 14 nmol/min
- Stability (Saccharomyces cerevisiae [9]): 14 nmol/min
- Stability (Candida albicans [10]): 20 nmol/min
- Stability (Candida albicans [11]): 20 nmol/min
- Stability (Candida albicans [12]): 20 nmol/min

SMILES: CC(C)C[C@H](NC(=O)[C@H](CC(C)C)NC(=O)[C@@H](N)COCCN)C(=O)NCC(=O)O (H-S(Ethyl(2-NH2))LLG-OH) [listing 2 of 2 here]
- MIC (Saccharomyces cerevisiae [13]): 64 µg/mL (≈ 148 µM)
- MIC (Saccharomyces cerevisiae [14]): 64 µg/mL (≈ 148 µM)
- MIC (Saccharomyces cerevisiae [15]): 16 µg/mL (≈ 37.1 µM)
- MIC (Saccharomyces cerevisiae [16]): 32 µg/mL (≈ 74.2 µM)
- MIC (Saccharomyces cerevisiae [17]): 64 µg/mL (≈ 148 µM)

SMILES: CC(C)C[C@H](NC(=O)[C@H](CC(C)C)NC(=O)[C@H](CC(C)C)NC(=O)[C@@H](N)COCCN)C(=O)NCC(=O)O (H-S(Ethyl(2-NH2))LLLG-OH) [listing 1 of 2 here]
- Drug uptake (Saccharomyces cerevisiae [1]): 0.31 nmol/min/mg
- Drug uptake (Saccharomyces cerevisiae [2]): 0.49 nmol/min/mg
- Drug uptake (Saccharomyces cerevisiae [3]): 0.51 nmol/min/mg
- Drug uptake (Saccharomyces cerevisiae [4]): 0.28 nmol/min/mg
- Stability (Saccharomyces cerevisiae [5]): 14 nmol/min
- Stability (Saccharomyces cerevisiae [6]): 14 nmol/min
- Stability (Saccharomyces cerevisiae [7]): 14 nmol/min
- Stability (Saccharomyces cerevisiae [8]): 14 nmol/min
- Stability (Saccharomyces cerevisiae [9]): 14 nmol/min
- Stability (Candida albicans [10]): 20 nmol/min
- Stability (Candida albicans [11]): 20 nmol/min
- Stability (Candida albicans [12]): 20 nmol/min

SMILES: CC(C)C[C@H](NC(=O)[C@H](CC(C)C)NC(=O)[C@H](CC(C)C)NC(=O)[C@@H](N)COCCN)C(=O)NCC(=O)O (H-S(Ethyl(2-NH2))LLLG-OH) [listing 2 of 2 here]
- MIC (Saccharomyces cerevisiae [13]): 256 µg/mL (≈ 470 µM)
- MIC (Saccharomyces cerevisiae [14]): 256 µg/mL (≈ 470 µM)
- MIC (Saccharomyces cerevisiae [15]): 128 µg/mL (≈ 235 µM)
- MIC (Saccharomyces cerevisiae [16]): 128 µg/mL (≈ 235 µM)
- MIC (Saccharomyces cerevisiae [17]): 256 µg/mL (≈ 470 µM)

SMILES: [N-]=[N+]=CC(=O)CC[C@H](N)C(=O)O [6-DIAZO-5-OXO-L-NORLEUCINE]
- MIC (Saccharomyces cerevisiae [18]): 0.5 µg/mL (≈ 2.92 µM)
- MIC (Saccharomyces cerevisiae [19]): 0.5 µg/mL (≈ 2.92 µM)
- MIC (Saccharomyces cerevisiae [20]): 0.125 µg/mL (≈ 0.73 µM)
- MIC (Saccharomyces cerevisiae [21]): 0.25 µg/mL (≈ 1.46 µM)
- MIC (Saccharomyces cerevisiae [22]): 0.5 µg/mL (≈ 2.92 µM)
- MIC (Candida albicans [23]; [28]): 4 µg/mL (≈ 23.4 µM)
- MIC (Candida albicans [24]; [29]): 4 µg/mL (≈ 23.4 µM)
- MIC (Candida albicans [25]): 1 µg/mL (≈ 5.84 µM)
- MIC (Candida albicans [26]; [30]): 4 µg/mL (≈ 23.4 µM)
- MIC (Candida albicans [27]; [31]): 4 µg/mL (≈ 23.4 µM)
- Drug uptake (Saccharomyces cerevisiae [1]): 2 nmol/min/mg
- Drug uptake (Saccharomyces cerevisiae [2]): 2.32 nmol/min/mg
- Drug uptake (Saccharomyces cerevisiae [3]): 2.25 nmol/min/mg
- Drug uptake (Saccharomyces cerevisiae [4]): 1.98 nmol/min/mg

SMILES: C[C@H](N)C(=O)O [ALANINE]
- Drug uptake (Saccharomyces cerevisiae [1]): 3.51 nmol/min/mg
- Drug uptake (Saccharomyces cerevisiae [2]): 4.16 nmol/min/mg
- Drug uptake (Saccharomyces cerevisiae [3]): 4.35 nmol/min/mg
- Drug uptake (Saccharomyces cerevisiae [4]): 3.33 nmol/min/mg

SMILES: OC(Cn1cncn1)(Cn1cncn1)c1ccc(F)cc1F [FLUCONAZOLE]
- MIC (Saccharomyces cerevisiae [13]): 2 µg/mL (≈ 6.53 µM)
- MIC (Saccharomyces cerevisiae [14]): 1 µg/mL (≈ 3.27 µM)
- MIC (Saccharomyces cerevisiae [15]): 32 µg/mL (≈ 104 µM)
- MIC (Saccharomyces cerevisiae [16]): 16 µg/mL (≈ 52.2 µM)
- MIC (Saccharomyces cerevisiae [17]): 32 µg/mL (≈ 104 µM)
- MIC (Candida albicans [23]): 4 µg/mL (≈ 13.1 µM)
- MIC (Candida albicans [23]; [28]): 4 µg/mL (≈ 13.1 µM)
- MIC (Candida albicans [24]): 8 µg/mL (≈ 26.1 µM)
- MIC (Candida albicans [24]; [29]): 8 µg/mL (≈ 26.1 µM)
- MIC (Candida albicans [26]): 4 µg/mL (≈ 13.1 µM)
- MIC (Candida albicans [26]; [30]): 4 µg/mL (≈ 13.1 µM)
- MIC (Candida albicans [27]): 64 µg/mL (≈ 209 µM)
- MIC (Candida albicans [27]; [31]): 64 µg/mL (≈ 209 µM)

SMILES: C[C@H](NC(=O)[C@H](Cc1cnc[nH]1)NC(=O)[C@H](CO)NC(=O)[C@@H](N)CC(=O)O)C(=O)N[C@@H](CCCCN)C(=O)N[C@@H](CCCNC(=N)N)C(=O)N[C@@H](Cc1cnc[nH]1)C(=O)N[C@@H](Cc1cnc[nH]1)C(=O)NCC(=O)N[C@@H](Cc1ccc(O)cc1)C(=O)N[C@@H](CCCCN)C(=O)N[C@@H](CCCNC(=N)N)C(=O)N[C@@H](CCCCN)C(=O)N[C@@H](Cc1ccccc1)C(=O)N[C@@H](Cc1cnc[nH]1)C(=O)N[C@@H](CCC(=O)O)C(=O)N[C@@H](CCCCN)C(=O)N[C@@H](Cc1cnc[nH]1)C(=O)N[C@@H](Cc1cnc[nH]1)C(=O)N[C@@H](CO)C(=O)N[C@@H](Cc1cnc[nH]1)C(=O)N[C@@H](CCCNC(=N)N)C(=O)NCC(=O)N[C@@H](Cc1ccc(O)cc1)C(=O)O [HISTATIN 5]
- MIC (Saccharomyces cerevisiae [13]): 128 µg/mL (≈ 42.2 µM)
- MIC (Saccharomyces cerevisiae [14]): 128 µg/mL (≈ 42.2 µM)
- MIC (Saccharomyces cerevisiae [15]): 128 µg/mL (≈ 42.2 µM)
- MIC (Saccharomyces cerevisiae [16]): 128 µg/mL (≈ 42.2 µM)
- MIC (Saccharomyces cerevisiae [17]): 128 µg/mL (≈ 42.2 µM)
- MIC (Candida albicans [23]; [28]): 32 µg/mL (≈ 10.5 µM)
- MIC (Candida albicans [24]; [29]): 32 µg/mL (≈ 10.5 µM)
- MIC (Candida albicans [25]): 32 µg/mL (≈ 10.5 µM)
- MIC (Candida albicans [26]; [30]): 32 µg/mL (≈ 10.5 µM)
- MIC (Candida albicans [27]; [31]): 32 µg/mL (≈ 10.5 µM)
- Stability (Candida albicans [10]): 0.3 nmol/min
- Stability (Candida albicans [11]): 0.3 nmol/min
- Stability (Candida albicans [12]): 0.3 nmol/min
